Data set [1] in a line: Toxicity in immunodeficient nude mouse model xenografted with high alert medicated patient derived human GBM1 cells assessed as clinical symptoms at 50 mg/kg,ip QD for 17 days. Type of data set: organism-based. The note with it: in vivo, 408 h, time 17 day. In outline: (§1)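 Female athymic nude mice bearing subcutaneous GBM1-HAM PDX fragments (20 mm³); treatment began day 11 post-implant at tumour volumes 75-196 mm³, 10 per group. Compound i.p. daily in cyclodextrin vehicle (17 days alone, 27 days in combination); temozolomide 42 mg/kg p.o. daily for 5 days in PBS/glucose/Tween 80. Calliper volumes three times weekly; body weight and clinical signs monitored.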
In general terms: In xenograft studies the graft and the host belong to different species.

Data set [2] in a line: Metabolic stability in mouse liver microsomes assessed as compound remaining at 2.5 uM and measured after 45 mins in presence of NADPH by LC-MS/MS analysis. The class given is ADME, Microsome. The note with it: read-out: Stability. A general note: Microsomes from liver hold many membrane-bound enzymes, among them those of drug oxidation.
For a further data set, the target named is mTORC2 (Homo sapiens) (UniProt P42345+Q6R327+Q9BVC4+Q9BPZ7). Put plainly: Inhibition of mTORC2 signalling in human U-87 MG cells assessed as decrease in AKT phosphorylation at S473 residue at 0.05 to 1 uM incubated for 48 hrs by Western blot analysis. The class given is cell-based. In a few lines: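 U-87 MG cells cultured two days, then exposed 48 h to increasing doses. Lysed in RIPA with protease inhibitors; 5 µg protein run on 4-20% SDS gels and transferred to PVDF. Probed for phospho/total AKT, S6, S6K, P62 and LC3, detected by ECL. Band intensities normalized to β-actin.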

Data set [3] in a line: Prodrug conversion in Swiss mouse plasma assessed as half life of (2R,4aR,9aR)-7-((E)-2-(5-hydroxy-2,2-dimethylchroman-7-yl)vinyl)-1,1,4a-trimethyl-2,3,4,4a,9,9a-hexahydro-1H-xanthene-2,5-diol metabolite at 20 mg/kg, IP and measured upto 6 hrs by LC-MS/MS analysis. The note with it: in vivo. Type of data set: ADME, organism-based. In outline:
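Male Swiss mice (5-6 weeks, 3 per dose) given a single i.p. dose of prodrug, 2.5 mg/mL in 15% hydroxypropyl-β-cyclodextrin in 65 mM phosphate pH 7.4. Retro-orbital blood taken at 5, 15, 30 min and 1, 3, 6 h; plasma acetonitrile-precipitated. Parent and metabolite quantified by LC-MS/MS with a 1-2,000 ng/mL calibration.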

The nature of data set [4]: Metabolic stability in mouse liver microsomes assessed as compound remaining at 2.5 uM and measured after 45 mins in absence of NADPH by LC-MS/MS analysis. The class given is ADME, Microsome. The note with it: read-out: Stability.
Data set [5] has as its target T1, Oxysterol-binding protein 1 (Homo sapiens) (UniProt P22059).
T1 sequence (whole entry): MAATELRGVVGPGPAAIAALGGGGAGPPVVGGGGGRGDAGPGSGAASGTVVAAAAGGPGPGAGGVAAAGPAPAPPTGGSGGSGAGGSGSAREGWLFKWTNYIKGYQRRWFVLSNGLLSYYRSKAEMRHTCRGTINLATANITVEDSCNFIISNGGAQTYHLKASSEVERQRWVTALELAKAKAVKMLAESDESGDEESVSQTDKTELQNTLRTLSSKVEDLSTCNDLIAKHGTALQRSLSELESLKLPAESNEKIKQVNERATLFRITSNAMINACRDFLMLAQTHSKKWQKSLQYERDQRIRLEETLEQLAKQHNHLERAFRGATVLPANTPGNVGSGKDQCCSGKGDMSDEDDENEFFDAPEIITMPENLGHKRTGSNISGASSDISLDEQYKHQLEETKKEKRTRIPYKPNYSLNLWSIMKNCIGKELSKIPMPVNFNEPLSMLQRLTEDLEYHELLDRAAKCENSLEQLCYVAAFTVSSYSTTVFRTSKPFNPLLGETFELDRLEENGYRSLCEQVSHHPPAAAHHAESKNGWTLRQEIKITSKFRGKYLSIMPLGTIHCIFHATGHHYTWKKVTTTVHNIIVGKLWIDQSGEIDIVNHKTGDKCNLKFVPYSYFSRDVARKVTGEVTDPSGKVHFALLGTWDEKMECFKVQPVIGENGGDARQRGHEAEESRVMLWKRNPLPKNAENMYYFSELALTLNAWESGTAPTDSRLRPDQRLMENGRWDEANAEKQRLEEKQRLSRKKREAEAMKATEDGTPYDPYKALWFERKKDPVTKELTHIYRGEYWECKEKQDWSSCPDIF
Put plainly: Inhibition of human OSBP in human hTERT-RPE1 cells co-transfected with GFP-P4MSidM and TagBFP-betaGalT1 assessed as half life for inhibition of PI4P transfer by OBSP by immunofluorescence analysis. Type of data set: cell-based. In a few lines:
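hTERT-RPE-1 cells electroporated with GFP-P4M^SidM (PI4P probe) and TagBFP-βGalT1, plated 18-24 h. Timelapse confocal imaging at 37 °C after compound addition, with P4M-GFP intensity at the TGN tracked over time and compared before and 50 min after addition. Mean of 4 to 6 independent experiments ± SEM.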

Data set [6] in a line: Toxicity in immunodeficient nude mouse model xenografted with high alert medicated patient derived human GBM1 cells assessed as clinical symptoms at 50 mg/kg,ip QD for 27 days cotreatment with Temozolomide at 42 mg/kg,po QD for 5 days. Type of data set: organism-based. The note with it: in vivo, 648 h, time 27 day. In a few lines: as §1
In data set [7] the target is T1, Oxysterol-binding protein 1 (Homo sapiens). Nature of the data set: Inhibition of human OSBP in human hTERT-RPE1 cells assessed as increase in OSBP recruitment at TGN and measured after 4 hrs by confocal microscopy. Type of data set: cell-based.
Data set [8] is described as follows: Antitumor activity in high alert medicated patient derived human GBM1 cells xenografted in immunodeficient nude mouse model assessed as change in tumor volume at 50 mg/kg,ip QD and measured after 11 days relative to control. Type of data set: functional. The note with it: time 11 day. In a few lines:
as §1

A short description of data set [9]: Antitumor activity in high alert medicated patient derived human GBM1 cells xenografted in immunodeficient nude mouse model assessed as T/C ratio at 20 mg/kg,ip QD cotreatment with Temozolomide at 42 mg/kg,po QD and measured after 11 days. Type of data set: functional. The note with it: time 11 day. In a few lines:
as §1

Data set [10] is described as follows: Antitumor activity in high alert medicated patient derived human GBM1 cells xenografted in immunodeficient nude mouse model assessed as tumor growth inhibition at 20 mg/kg,ip QD cotreatment with Temozolomide at 42 mg/kg,po QD and measured after 11 days. Type of data set: functional. The note with it: GBM1, 264 h. In outline:
as §1

Data set [11] in a line: Toxicity in immunodeficient nude mouse model xenografted with high alert medicated patient derived human GBM1 cells assessed as body weight change at 50 mg/kg,ip QD for 17 days. Type of data set: organism-based. The note with it: in vivo, 408 h, time 17 day. In a few lines:
as §1

A short description of data set [12]: Toxicity in immunodeficient nude mouse model xenografted with high alert medicated patient derived human GBM1 cells assessed as clinical symptoms at 20 mg/kg,ip QD for 27 days cotreatment with Temozolomide at 42 mg/kg,po QD for 5 days. Type of data set: organism-based. The note with it: in vivo, 648 h, time 27 day. In a few lines:
as §1

Data set [13] is described as follows: Permeability across blood brain barrier in Swiss mouse assessed as brain to plasma ratio of (2R,4aR,9aR)-7-((E)-2-(5-hydroxy-2,2-dimethylchroman-7-yl)vinyl)-1,1,4a-trimethyl-2,3,4,4a,9,9a-hexahydro-1H-xanthene-2,5-diol metabolite at 15 mg/kg, ip and measured after 1.5 hrs by LC-MS/MS analysis. The class given is ADME, organism-based. In a few lines: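 Nine male Swiss mice given 15 mg/kg prodrug i.p. (4 mg/mL in cyclodextrin vehicle). Blood taken from three mice at each of 0.25, 0.75 and 1.5 h; animals then saline-perfused transcardially under isoflurane. Plasma and brain homogenate (1:1 water) acetonitrile-precipitated and analyzed by LC-MS/MS.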

Activity calls are given as the source filed them. The calls are words filed in the database; no cut-off is given here.

One may read the T/C as the ratio of treated to control. As for `CC1(C)CCc2c(O)cc(/C=C/c3cc(O)c4c(c3)C[C@@H]3C(C)(C)[C@H](OC=O)CC[C@@]3(C)O4)cc2O1`, the Activity result in data set [1] is “Non-Toxic”; in data set [6], “Non-Toxic”; in data set [8], 625.61%; in data set [11], “Non-Toxic”; in [12], “Non-Toxic”. The remaining at 0.75 h, 2.5 µM is 5.3% in data set [2] and 16% in [4]. In addition, at mTORC2 (Homo sapiens), the inhibition entry is “Dose-Dependent Effect”. Further, in data set [3], the t1/2 was determined as 120 min. Besides, the T1/2 in data set [5] was found to be 25 min. Further, the inhibition entry in data set [7] is “inactive”. For the same compound, in data set [9], the T/C worked out at 49.91%. In addition, in data set [10], the TGDI at 20 mg/kg turned out to be 1.75. In addition, the BPR in data set [13] is given as 1.74.
